# Results taken from ChEMBL document CHEMBL4610117 (J Med Chem, 2020).
# pIC50, pKd: −log10 of the molar value.
# What was measured:
# [1] = Clearance in NMRI mouse at 0.3 to 0.5 mg/kg, iv administered as bolus dose by LC-MS/MS analysis; type: ADME, organism-based; conditions: in vivo
# [2] = Clearance in human hepatocytes at 1 uM measured after 2 to 90 mins by LC-MS/MS analysis; type: ADME, cell-based, Hepatocyte
# [3] = Protein binding in rat plasma assessed as unbound fraction at 3 uM measured after 7 hrs by LC-MS/MS analysis; type: ADME, cell-free
# [4] = target: T1, Cyclin-G-associated kinase (Homo sapiens, UniProt O14976); test: Binding affinity to wild-type human partial length GAK (G13 to Y338 residues) expressed in bacterial expression system by Kinomescan method
# T1 sequence (O14976 whole entry): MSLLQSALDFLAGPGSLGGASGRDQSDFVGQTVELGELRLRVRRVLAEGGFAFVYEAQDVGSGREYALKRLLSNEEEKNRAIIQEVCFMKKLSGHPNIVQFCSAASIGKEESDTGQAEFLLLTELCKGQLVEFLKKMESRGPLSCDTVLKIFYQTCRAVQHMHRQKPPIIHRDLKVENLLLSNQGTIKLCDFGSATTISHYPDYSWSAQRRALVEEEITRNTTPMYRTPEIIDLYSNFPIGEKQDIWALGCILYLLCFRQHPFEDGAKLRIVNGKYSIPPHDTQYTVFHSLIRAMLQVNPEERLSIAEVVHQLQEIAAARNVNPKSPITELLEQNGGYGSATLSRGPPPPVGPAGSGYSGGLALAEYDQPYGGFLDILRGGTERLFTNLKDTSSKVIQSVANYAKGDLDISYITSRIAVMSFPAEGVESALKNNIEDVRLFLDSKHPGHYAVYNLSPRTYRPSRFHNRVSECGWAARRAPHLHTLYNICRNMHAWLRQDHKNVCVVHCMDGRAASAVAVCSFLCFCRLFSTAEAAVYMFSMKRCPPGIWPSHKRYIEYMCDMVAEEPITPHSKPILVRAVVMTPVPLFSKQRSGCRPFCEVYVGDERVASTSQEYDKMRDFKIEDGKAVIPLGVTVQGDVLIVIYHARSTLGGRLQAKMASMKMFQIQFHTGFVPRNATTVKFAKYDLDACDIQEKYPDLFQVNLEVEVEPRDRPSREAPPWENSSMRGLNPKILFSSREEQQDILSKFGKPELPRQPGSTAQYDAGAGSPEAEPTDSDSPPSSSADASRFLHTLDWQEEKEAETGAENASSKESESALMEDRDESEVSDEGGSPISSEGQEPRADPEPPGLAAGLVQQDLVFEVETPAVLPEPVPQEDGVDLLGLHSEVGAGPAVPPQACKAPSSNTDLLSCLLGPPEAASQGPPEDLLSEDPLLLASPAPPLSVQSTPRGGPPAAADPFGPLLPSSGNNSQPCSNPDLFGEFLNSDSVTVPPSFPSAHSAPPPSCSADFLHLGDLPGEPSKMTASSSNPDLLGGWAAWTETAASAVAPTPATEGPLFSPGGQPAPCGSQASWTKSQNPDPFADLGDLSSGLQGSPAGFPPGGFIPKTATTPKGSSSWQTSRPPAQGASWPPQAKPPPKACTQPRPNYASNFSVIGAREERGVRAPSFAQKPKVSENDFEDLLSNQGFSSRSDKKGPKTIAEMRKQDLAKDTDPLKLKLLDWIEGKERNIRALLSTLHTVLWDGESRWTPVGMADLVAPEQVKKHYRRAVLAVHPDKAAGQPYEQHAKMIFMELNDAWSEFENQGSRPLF
# [5] = Toxicity in nude mouse xenografted with human SUM149 cells assessed as body weight loss at 20 mg/kg, po bid dosed every 3 days followed by 4 days interval in presence of olaparib relative to control; type: organism-based, SUM149PT; conditions: in vivo
# [6] = Clearance in Han-Wistar rat hepatocytes at 1 uM measured after 2 to 90 mins by LC-MS/MS analysis; type: ADME, cell-based, Hepatocyte
# [7] = Apparent half life in Wistar rat at 0.3 to 0.5 mg/kg, iv administered as bolus dose by LC-MS/MS analysis; type: ADME, organism-based; conditions: in vivo, read-out: t1/2(app) (converted)
# [8] = Antitumor activity against human CR5038 cells xenografted in NOD/SCID mouse assessed as tumor growth at 20 mg/kg, po qd dosed every 2 days followed by 5 days interval for 2 weeks and subsequent dosing at 10 mg/kg in presence of carboplatin relative to control; type: functional
# Procedure, shortened: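 CR5038 human CRC PDX in NOD/SCID mice, n = 10/group. Oral dosing q.d. at 20 mg/kg, reduced to 10 mg/kg from day 14, 2 days on/5 days off. Combined with carboplatin 40 mg/kg i.p. once weekly (1 day on/6 days off). T/C ratio reported versus vehicle and the monotherapies; body weight was monitored.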
# [9] = Clearance in Beagle dog at 0.3 to 0.5 mg/kg, iv administered as bolus dose by LC-MS/MS analysis; type: ADME, organism-based, Canis lupus familiaris; conditions: in vivo
# [10] = Volume of distribution at steady state in Beagle dog at 0.3 to 0.5 mg/kg, iv administered as bolus dose by LC-MS/MS analysis; type: ADME, organism-based, Canis lupus familiaris; conditions: in vivo, read-out: Vdss
# SU-DHL-8 = test: Antiproliferative activity against human SUDHL8 cells assessed as reduction in cell viability measured after 4 days by celltiter-glo luminescent assay; type: functional, cell-based; conditions: SU-DHL-8, 96 h
structure (smiles),measurement,setting,value
C[C@@H]1COCCN1c1cc(-c2ccnn2C)c2ccnc(-c3ccn[nH]3)c2n1 [ELIMUSERTIB],CL,[1],58.3 mL/min/kg
same,CLH,[2],6.83 mL/min/kg
same,"fraction unbound at 7 h, 3 µM",[3],0.17
same,pKd,[4],6.24
same,Activity,[5],< 10%
same,CLH,[6],12.3 mL/min/kg
same,half-life,[7],1.3 h
same,T/C,[8],0.34
same,clearance,[9],13.2 mL/min/kg
same,Vd,[10],1 L/kg
same,pIC50,SU-DHL-8,8.05
